3 molecules from ChEMBL document CHEMBL1129784, “Decomposition pathways and in vitro HIV inhibitory effects of isoddA pronucleotides: toward a rational approach for intracellular delivery of nucleoside 5'-monophosphates” (J Med Chem, 1996) can be followed below.

Molecules are shown by their SMILES. Several values for one entry are separate records, joined by “and”; a condition that tells them apart may be missing. Identical values can stand only once. Where only a bound is given, the exact number is not on record here.

The nature of data set [1]: Half life in CEM cell extracts (25 uM, 37 degree C). The class given is ADME, CCRF-CEM. Conditions: human. An outline of the steps:
(§1)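 Incubated at 25 µM initial concentration and 37 °C in full CEM cell extract, in RPMI 1640 with 10% heat-inactivated fetal calf serum, or in freshly withdrawn human serum. Aliquots analysed by on-line cleaning HPLC (precolumn deproteinization) with UV at 260 nm. Relative concentrations came from peak areas. Half-lives were derived from kinetic model fits: pseudo-first-order or substrate inhibition.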

Data set [2] can be described thus: Half life in culture medium (25 uM, 37 degree C). The class given is ADME. An outline of the steps:
as §1

A short description of data set [3]: Selectivity index which is the ratio between CC50 and EC50. The data set is classed as functional.
Data set [4] concerns C8166. Briefly: Ability to reduce 50% viability of C8166 cells acutely infected with HIV-2 strain IIIB. The note with it: Homo sapiens, in the assay text read “HIV-2 strain CBL-20” for “HIV-2 strain IIIB”. The data set is classed as functional. The method in brief: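 Cytotoxicity in mock-infected cells run in parallel with the antiviral assay: 1 × 10^4 MT-4 or C8166 cells per well with or without various compound concentrations, 4-day incubation at 37 °C, viable cells counted by MTT. CC50 is the dose reducing viability by 50% at day 4. Mean of three independent determinations; variation among duplicates <22%.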

The subject of data set [5] is MT4. Briefly: Effective dose to achieve 50% protection of MT-4 cells from acutely infected HIV-1 strain IIIB. Conditions: Homo sapiens. The data set is classed as functional, cell-based. The method in brief:
(§2)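 Inhibition of virus-induced cytopathogenicity in acutely infected cells. HIV-1 IIIB in MT-4 cells at 100 CCID50; HIV-2 CBL-20 in C8166 cells at 1000 CCID50. 1 × 10^4 cells per well with various compound concentrations, 4 days at 37 °C, viability by MTT. EC50 is the dose giving 50% protection. Mean of three independent determinations.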

Data set [6] deals with C8166. As to the kind of experiment: Effective dose to achieve 50% protection of C8166 cells acutely infected with HIV-2 strain IIIB. The data set is classed as functional, cell-based. Conditions: Homo sapiens, in the assay text read “HIV-2 strain CBL-20” for “HIV-2 strain IIIB”. An outline of the steps:
as §2

Data set [7] has as its system MT4. Briefly: Ability to reduce 50% viability of mock-infected MT-4 cells. The note with it: Homo sapiens.

With `Cc1cn(C2CC(N=[N+]=[N-])C(COP(=O)(OCCSC(=O)C(C)(C)C)OCCSC(=O)C(C)(C)C)O2)c(=O)[nH]c1=O` (stereo not given), the half-life – broadly, how long it takes for the measured level to halve – at 25 µM was 60 min in data set [1] and 4.29 days in data set [2]. Moreover, the SI in data set [3] was 600 and 245.
As to `CC(=O)SCCOP(=O)(OCCSC(C)=O)OCC1OC(n2cc(C)c(=O)[nH]c2=O)CC1N=[N+]=[N-]` (stereo not given), the half-life at 25 µM in data set [1] is below 6 min; in data set [2] it was 0.375 days.
`Cc1cn([C@H]2C[C@H](N=[N+]=[N-])[C@@H](CO)O2)c(=O)[nH]c1=O` [ZIDOVUDINE]: the cytotoxic concentration (CC50) (in general, the concentration that lowers cell viability or growth by half) in data set [4] was above 500 µM; in data set [7] it was 150 µM. For the same molecule, the EC50 – broadly, the concentration that produces a half-maximal response – in data set [5] was 5 nM; in data set [6] it was 6 nM. In addition, in data set [3], the SI is 30000 and > 83000.
